We go through three molecules from ChEMBL document CHEMBL5247673, “Discovery of Small Molecules Targeting the Frameshifting Element RNA in SARS-CoV-2 Viral Genome” (ACS Med Chem Lett, 2023).

One experiment relates to MCF7. Briefly: (§1) Inhibition of programmed -1 ribosomal frameshifting in human MCF7 cells harboring pCherryGFP-CoV2-WT plasmid assessed as inhibition of GFP expression incubated for 30 mins by fluorescence microscopic analysis. It is filed as functional, cell-based. The gist of the method: (§2)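 MCF-7 cells were treated with compound at various concentrations and transfected with an mCherry–FSE–GFP reporter: WT, a stop-codon negative control, or an in-frame no-FSE plasmid. GFP expression was the read-out, compared with a DMSO (0 μM) control. Data are mean ± SD of three independent experiments.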

The nature of experiment [1]: Inhibition of programmed -1 ribosomal frameshifting in human MCF7 cells harboring pCherryGFP-CoV2-WT plasmid assessed as inhibition of GFP expression at 50 uM incubated for 30 mins by fluorescence microscopic analysis. The following applies: MCF7, 0.5 h. Type of experiment: functional. The method in brief: as §2
The nature of experiment [2]: as §1. It is filed as functional, cell-based. The following applies: MCF7, 0.5 h. The method in brief:
as §2

For the molecule `COc1ccc(-c2nc(NCCN3CCOCC3)c3ccccc3n2)cc1`, in the experiment with MCF7, the inhibition result is “Dose-Dependent Effect”. Turning to `COc1ccc(-c2nc(NCCN3CCOCC3)c3cc(OC)ccc3n2)cc1`, the inhibition at 50 µM in experiment [1] was determined as 50%. For `CCNCC1CCN(c2c(F)cc3c(=O)c(C(=O)O)cn(CC)c3c2F)C1` (stereo not drawn) [MERAFLOXACIN], the half-maximal inhibitory concentration (IC50) in experiment [2] turned out to be 33.5 µM.

What is called inhibition is the relative decrease from the control value, in per cent. What is called IC50 is the concentration that inhibits the measured activity by half.
